Results from ChEMBL document CHEMBL4665798, “Novel Human Urate Transporter 1 Inhibitors as Hypouricemic Drug Candidates with Favorable Druggability” (J Med Chem, 2020).

What was measured:
[1] = Sub-acute toxicity in Kunming mouse assessed as hepatocellular condensation of liver at 50 mg/kg, po administered as single dose every other day for 14 days by H and E staining based assay; assay type: organism-based; conditions: in vivo, 336 h, time 14 day
[2] = Sub-acute toxicity in Kunming mouse assessed as ballooning degeneration of liver at 50 mg/kg, po administered as single dose every other day for 14 days by H and E staining based assay; assay type: organism-based; conditions: in vivo, 336 h, time 14 day
[3] = Sub-acute toxicity in Kunming mouse assessed as congestion in hepatic central vein at 50 mg/kg, po administered as single dose every other day for 14 days by H and E staining based assay; assay type: organism-based; conditions: in vivo, 336 h, time 14 day
[4] = Sub-acute toxicity in female Kunming mouse assessed as increase in body weight at 50 mg/kg, po administered once every second day for 14 days; assay type: organism-based; conditions: in vivo, 336 h, time 14 day
[5] = Sub-acute toxicity in male Kunming mouse assessed as increase in body weight at 50 mg/kg, po administered once every second day for 14 days; assay type: organism-based; conditions: in vivo, 336 h, time 14 day
[6] = Acute toxicity in female Kunming mouse assessed as change in body weight at 500 mg/kg, ig measured for 1 week; assay type: organism-based; conditions: in vivo, po, 168 h, time 1 weeks
[7] = Acute toxicity in Kunming mouse assessed as induction of abnormal behaviors by measuring lethargy at 500 mg/kg, ig; assay type: organism-based; conditions: in vivo, po
[8] = Acute toxicity in male Kunming mouse assessed as change in body weight at 500 mg/kg, ig measured for 1 week; assay type: organism-based; conditions: in vivo, po, 168 h, time 1 weeks
[9] = Acute toxicity in Kunming mouse assessed as induction of abnormal behaviors by measuring clonic convulsion at 500 mg/kg, ig; assay type: organism-based; conditions: in vivo, po
[10] = Acute toxicity in Kunming mouse assessed as induction of abnormal behaviors by measuring anorexia at 500 mg/kg, ig; assay type: organism-based; conditions: in vivo, po
[11] = Acute toxicity in Kunming mouse assessed as death at 500 mg/kg, ig measured for 1 week; assay type: organism-based; conditions: in vivo, po, 168 h, time 1 weeks
[12] = Clearance in Sprague-Dawley rat at 1 mg/kg, iv by LC-MS analysis; assay type: ADME, organism-based; conditions: in vivo
[13] = Half-life in Sprague-Dawley rat at 1 mg/kg, iv by LC-MS analysis; assay type: ADME, organism-based; conditions: in vivo
[14] = MRT (0 to infinity) in Sprague-Dawley rat at 1 mg/kg, iv by LC-MS analysis; assay type: ADME, organism-based; conditions: in vivo
[15] = AUC (0 to infinity) in Sprague-Dawley rat at 1 mg/kg, iv by LC-MS analysis; assay type: ADME, organism-based; set-up: time infinity, route intravenous, dose 1 mg/kg; conditions: in vivo
[16] = AUC (0 to t) in Sprague-Dawley rat at 1 mg/kg, iv by LC-MS analysis; assay type: ADME, organism-based; set-up: dose 1 mg/kg; conditions: in vivo
Cytochrome P450 3A4 = Cytochrome P450 3A4 (Homo sapiens, UniProt P08684); assay: Inhibition of CYP3A4 in human liver microsome using midazolam as substrate measured after 20 mins in presence of NADPH by LC-MS/MS analysis
Cytochrome P450 2D6 = Cytochrome P450 2D6 (Homo sapiens, UniProt P10635); assay: Inhibition of CYP2D6 in human liver microsome using probe substrate measured after 20 mins in presence of NADPH by LC-MS/MS analysis
Cytochrome P450 1A2 = target: T1, Cytochrome P450 1A2 (Homo sapiens, UniProt P05177); assay: Inhibition of CYP1A2 in human liver microsome using probe substrate measured after 20 mins in presence of NADPH by LC-MS/MS analysis
T1 sequence (P05177 whole entry): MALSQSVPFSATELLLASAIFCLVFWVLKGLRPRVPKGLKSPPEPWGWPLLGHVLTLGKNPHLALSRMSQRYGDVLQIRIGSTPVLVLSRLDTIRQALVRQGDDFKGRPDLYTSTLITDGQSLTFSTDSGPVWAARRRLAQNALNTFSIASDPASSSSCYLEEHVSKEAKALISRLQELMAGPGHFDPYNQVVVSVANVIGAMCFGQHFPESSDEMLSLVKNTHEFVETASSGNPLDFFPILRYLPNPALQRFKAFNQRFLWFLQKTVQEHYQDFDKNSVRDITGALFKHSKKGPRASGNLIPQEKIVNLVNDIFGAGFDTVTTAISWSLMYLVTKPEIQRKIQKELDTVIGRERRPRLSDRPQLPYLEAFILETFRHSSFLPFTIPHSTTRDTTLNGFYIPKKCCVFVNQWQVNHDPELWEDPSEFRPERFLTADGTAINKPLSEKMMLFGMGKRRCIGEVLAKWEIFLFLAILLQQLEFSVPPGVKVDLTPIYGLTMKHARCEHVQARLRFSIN

[17] = target: T2, Solute carrier family 22 member 12 (Homo sapiens, UniProt Q96S37); assay: Inhibition of human URAT1 expressed in HEK293T cells assessed as reduction in [14C]uric acid uptake preincubated for 15 mins followed by [14C]uric acid addition by liquid scintillation counting method; assay type: cell-based
T2 sequence (Q96S37 whole entry): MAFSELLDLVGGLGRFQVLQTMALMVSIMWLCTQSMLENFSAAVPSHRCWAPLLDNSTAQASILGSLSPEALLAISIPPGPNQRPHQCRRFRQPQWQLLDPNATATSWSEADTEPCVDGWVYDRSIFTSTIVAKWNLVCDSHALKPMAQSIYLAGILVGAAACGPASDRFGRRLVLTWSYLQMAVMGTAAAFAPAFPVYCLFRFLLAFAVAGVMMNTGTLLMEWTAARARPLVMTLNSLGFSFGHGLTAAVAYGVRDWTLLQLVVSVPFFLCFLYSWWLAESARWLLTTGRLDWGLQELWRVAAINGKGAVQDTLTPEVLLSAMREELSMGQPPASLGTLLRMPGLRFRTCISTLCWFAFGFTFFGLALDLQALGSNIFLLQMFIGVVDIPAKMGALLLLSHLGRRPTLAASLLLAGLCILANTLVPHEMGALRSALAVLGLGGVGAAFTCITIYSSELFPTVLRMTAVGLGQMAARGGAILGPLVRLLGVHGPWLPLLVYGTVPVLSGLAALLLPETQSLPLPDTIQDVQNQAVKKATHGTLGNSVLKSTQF

Mus musculus = assay: Hypouricemic activity in Kunming mouse model of xanthine/potassium oxonate-induced acute hyperuricemia assessed as decrease in serum uric acid level at 2 mg/kg administered 3 hrs prior to xanthine/potassium oxonate and measured after 6 hrs relative to control; assay type: functional; set-up: scale not given: the % may be the effect or the level left; conditions: time 9 hrs
Procedure, shortened: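 Male Kunming mice, hyperuricemia induced by intragastric xanthine plus subcutaneous potassium oxonate (0.2 mL each). […] Groups: normal vehicle, untreated model, active control, test. Serum uric acid measured. Decrease ratio = (model SUA − compound SUA)/(model SUA − vehicle SUA).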

[18] = Sub-acute toxicity in Kunming mouse assessed as death at 50 mg/kg, po administered once every second day for 14 days; assay type: organism-based; conditions: in vivo, 336 h, time 14 day
[19] = Sub-acute toxicity in Kunming mouse assessed as lethargy at 50 mg/kg, po administered once every second day for 14 days; assay type: organism-based; conditions: in vivo, 336 h, time 14 day
[20] = Sub-acute toxicity in Kunming mouse assessed as clonic convulsion at 50 mg/kg, po administered once every second day for 14 days; assay type: organism-based; conditions: in vivo, 336 h, time 14 day
[21] = Sub-acute toxicity in Kunming mouse assessed as anorexia at 50 mg/kg, po administered once every second day for 14 days; assay type: organism-based; conditions: in vivo, 336 h, time 14 day
[22] = Sub-acute toxicity in Kunming mouse assessed as appearance of ruffled fur at 50 mg/kg, po administered once every second day for 14 days; assay type: organism-based; conditions: in vivo, 336 h, time 14 day

Chain of Cytochrome P450 2D6 (P10635 whole entry): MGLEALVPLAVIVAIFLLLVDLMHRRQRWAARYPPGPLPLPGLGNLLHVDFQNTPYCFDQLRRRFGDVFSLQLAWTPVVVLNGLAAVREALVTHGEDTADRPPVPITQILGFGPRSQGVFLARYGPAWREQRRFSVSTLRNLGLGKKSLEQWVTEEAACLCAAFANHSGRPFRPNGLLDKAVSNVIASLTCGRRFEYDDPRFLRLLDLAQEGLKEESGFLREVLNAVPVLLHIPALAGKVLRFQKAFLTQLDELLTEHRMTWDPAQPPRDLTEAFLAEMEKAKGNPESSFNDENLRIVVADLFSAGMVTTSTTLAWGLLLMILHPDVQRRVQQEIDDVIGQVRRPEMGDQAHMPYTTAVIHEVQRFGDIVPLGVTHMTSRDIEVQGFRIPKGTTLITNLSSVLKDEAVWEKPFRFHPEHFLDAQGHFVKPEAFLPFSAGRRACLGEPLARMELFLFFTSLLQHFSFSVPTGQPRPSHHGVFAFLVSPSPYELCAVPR
Chain of Cytochrome P450 3A4 (P08684 whole entry): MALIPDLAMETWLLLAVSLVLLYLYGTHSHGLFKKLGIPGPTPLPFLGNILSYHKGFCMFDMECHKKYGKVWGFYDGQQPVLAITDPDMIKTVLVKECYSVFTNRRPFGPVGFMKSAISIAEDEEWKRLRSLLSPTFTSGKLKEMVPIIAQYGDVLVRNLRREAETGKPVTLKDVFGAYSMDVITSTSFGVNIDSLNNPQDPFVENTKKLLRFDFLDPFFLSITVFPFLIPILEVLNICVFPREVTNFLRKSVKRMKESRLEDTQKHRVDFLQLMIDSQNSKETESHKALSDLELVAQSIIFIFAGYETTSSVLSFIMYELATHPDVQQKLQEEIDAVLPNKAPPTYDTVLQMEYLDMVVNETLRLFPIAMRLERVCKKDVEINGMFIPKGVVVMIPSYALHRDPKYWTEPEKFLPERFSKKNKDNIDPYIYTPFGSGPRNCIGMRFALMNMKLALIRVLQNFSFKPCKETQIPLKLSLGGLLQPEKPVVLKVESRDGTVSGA

| Compound | Activity [1] | Activity [2] | Activity [3] | Activity [4] | Activity [5] | Activity [6] | Activity [7] | Activity [8] | Activity [9] | Activity [10] | Activity [11] | clearance [12] | half-life [13] | MRT inf [14] | AUC(0-inf) [15] | AUC(0-t) [16] | IC50 (Cytochrome P450 3A4) | IC50 (Cytochrome P450 2D6) | IC50 (Cytochrome P450 1A2) | IC50 [17] | further results |
| --- | --- | --- | --- | --- | --- | --- | --- | --- | --- | --- | --- | --- | --- | --- | --- | --- | --- | --- | --- | --- | --- |
| O=C(CSc1nnc(Br)n1-c1ccc(C2CC2)c2ccccc12)NS(=O)(=O)c1ccc(Br)cc1 | Non-Toxic | Non-Toxic | Non-Toxic | Non-Toxic | Non-Toxic | Non-Toxic | Non-Toxic | Non-Toxic | Non-Toxic | Non-Toxic | Non-Toxic | 5.46 mL/min/kg | 300 min | 4.3 h | 3090 ng·h/mL | 3030 ng·h/mL | > 50 µM | > 50 µM | > 50 µM | 4170 nM | Activity (Mus musculus): 97.84%; Activity [18]: Non-Toxic; Activity [19]: Non-Toxic; Activity [20]: Non-Toxic; Activity [21]: Non-Toxic; Activity [22]: Non-Toxic |
| CC(Sc1nc2ncccc2n1-c1ccc(C2CC2)c2ccccc12)C(=O)O (racemic) | Non-Toxic | Non-Toxic | Non-Toxic | Non-Toxic | Non-Toxic | Non-Toxic | Non-Toxic | Non-Toxic | Non-Toxic | Non-Toxic | Non-Toxic | 4.4 mL/min/kg | 186 min | 2.7 h | 3910 ng·h/mL | 3480 ng·h/mL | > 50 µM | > 50 µM | > 50 µM | 1570 nM | Activity (Mus musculus): 92.89%; Activity [18]: Non-Toxic; Activity [19]: Non-Toxic; Activity [20]: Non-Toxic; Activity [21]: Non-Toxic; Activity [22]: Non-Toxic |
